From ChEMBL document CHEMBL3352093, “Design, synthesis, and biological evaluation of 1, 3-disubstituted-pyrazole derivatives as new class I and IIb histone deacetylase inhibitors” (Eur J Med Chem, 2014) come the findings set out here.

Assay [1] has as its target T1, Histone deacetylase (Homo sapiens) (UniProt Q13547+O15379+Q9UBN7+Q92769+Q9UQL6+Q8WUI4+Q9BY41+Q96DB2+P56524+Q9UKV0+Q969S8). The assay can be described thus: Inhibition of HDAC in human HCT116 cells assessed as increase in acetylated H3 level after 24 hrs by Western blot analysis. The format is cell-based. Particulars: HCT-116. The method, boiled down: (§1)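 HCT116 cells were cultured in McCoy 5A with antibiotics and 10% FBS. They were seeded at 6 × 10^4/well, left to attach overnight, then treated with various compound concentrations for 24 h at 37 °C. Lysates ([…] total protein) were run on 15% SDS-PAGE and blotted to PVDF. Blots were probed with anti-acetyl-histone H3, anti-acetylated tubulin or histone H3 antibodies (overnight, 4 °C), then an HRP secondary, and detected by ECL.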

For assay [2], the target named is T1, Histone deacetylase (Homo sapiens). Description: Inhibition of HDAC in human HCT116 cells assessed as increase in acetylated alpha-tubulin level after 24 hrs by Western blot analysis. Format: cell-based. Conditions: HCT-116. Put shortly:
as §1
On the technique in general: A western blot detects proteins with antibodies after separation by electrophoresis.

Molecules are shown by their SMILES.

For `O=C(CCCCc1ccn(Cc2cccc(-c3ccccc3)c2)n1)NO`, the inhibition result in assay [1] and in assay [2] was “Dose-dependent effect” in each case.
In the case of `O=C(CCCCc1ccn(Cc2ccc(-c3ccccc3)cc2)n1)NO`, the inhibition result in assay [1] and in assay [2] was “Dose-dependent effect” each time.
